# T cruzi repl – blocks replication of Trypanosoma cruzi | T. cruzi beta-gal in NIH3T3, luminescence, 90 h | inhibition, % (concentration not given with the values) | 1.4% of 300,000 active | AID 1885;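 active = mean inhibition across valid replicates above about 55%, limit read from the data; inconclusive = mean below that limit but half or more replicates reach it; inactive = mean below it, under half of replicates reach it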;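 note: signal also drops with host cell toxicity which is not excluded here; higher percent means less beta-gal luminescence so fewer parasites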
#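 Assay system: NIH/3T3 host cells with β-galactosidase reporter T. cruzi; input: 5,000 host fibroblasts per well; compound: single 50 nL compound addition per well in DMSO; timing: ≥90 h infection period, 3 h prior cell attachment; measured by: GalScreen β-gal luminescence, detergent lysis, 60 min; evaluation: percent inhibition of parasite-derived β-gal signal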
# NLRP3 yeast inh – inhibitors of NALP3 inflammasome in yeast. inhibition, % at 10 µM. 0.39% of 330,000 active. AID 2825. Yeast reconstituted NLRP3/ASC/caspase-1, beta-gal luminescence, 24 h;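 active = inhibition of 50% or more; inactive = inhibition below 50%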
# Calb FLC – affects C. albicans growth with fluconazole; AID 1979; C. albicans CaCi-2 + fluconazole, Alamar Blue growth, 48 h; growth inhibition, % (test concentration not listed); 0.57% of 300,000 active;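 active = growth inhibition above about 58% in most replicates, limit read from the data, passing the limit was not always enough; inconclusive = exactly half the replicates above a set limit; inactive = most replicates below a set limit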;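 note: all wells also contain fluconazole at 8 µg/ml as a sub-toxic cotreatment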
# L major viab – reduces viability of Leishmania major promastigotes | resazurin fluorescence viability | inhibition, % at 10 µM | 9% of 200,000 active; in the data active = inhibition above about 50%;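 note: promastigotes grown with compound for 44 hours at 28 °C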
# NALP1 inh – blocks the NALP1 inflammasome reconstituted in yeast; inhibition, % at 10 µM; 0.61% of 280,000 active; S. cerevisiae NALP1/ASC/caspase-1 growth, X-gal OD620, 72 h; in the data active = inhibition mostly above about 24%, no sharp cut-off; inactive = mostly below about 32%
# PolyA inhibitor – inhibitors of polyadenylation in S. cerevisiae; S. cerevisiae SKY197-pL101 polyadenylation reporter, beta-gal luminescence; efflux-impaired pdr1/pdr3 knockout yeast; score 100 = 6 SD above DMSO; activity score, % at 12 µM; 0.02% of 300,000 active; AID 1875;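 active = lowest replicate activity score at least 50, where 100 means six control SD above control mean; inconclusive = lowest score under 50 but half or more replicates reach 50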;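 note: yeast exposed to compound for 9 h at 30 °C; higher score means more reporter readthrough which indicates perturbed polyadenylation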
# A number is an active result; . = inactive; ? = inconclusive; / = not tested or not shown. Many of the other results were omitted from the sample, so hits are more common in it than they were.
SMILES,T cruzi repl,NLRP3 yeast inh,Calb FLC,L major viab,NALP1 inh,PolyA inhibitor
O=C(Nc1cccc(C(F)(F)F)c1)c1ccccc1NC(=O)C1CCCCC1,.,.,.,57,.,.
CCN(CC)CCN(C(=O)c1cc2ccccc2cc1OC)c1nc2ccc(F)cc2s1,.,.,.,/,.,.
O=C(Nc1ccc(Cl)cc1)N1CCCC1,.,.,.,96,.,.
COc1ccc(/C(C)=N/NC(=O)c2nnn(-c3nonc3N)c2CN(C)c2ccccc2)cc1,.,.,/,/,.,.
C=CCN=C1CC(C)(C)CC(=O)/C1=C(\O)CCCN1C(=O)c2ccccc2C1=O,.,.,.,.,.,.
COc1ccccc1-c1nnc(SCC(=O)NCc2c(C)c(Cl)cc(C(C)C)c2O)o1,.,.,.,.,.,.
C/C(=N\NC1=NCCN1)c1ccc(N)c([N+](=O)[O-])c1,.,.,.,/,.,.
CC1CCC2(CC1)NC(=O)N(CC(=O)Nc1ccc(F)cc1)C2=O (configuration not stated),/,.,/,/,/,/
CCOC(=O)c1sc(NC(=O)Nc2ccc(Cl)cc2)nc1C,.,.,.,.,.,.
S=C(c1ccc(Br)cc1)N1CCCC1,.,.,.,/,.,.
CC(C)C(=O)NC(Nc1cc(C(F)(F)F)ccc1Cl)C(Cl)(Cl)Cl (configuration not stated),.,.,.,.,.,.
COc1ccccc1NS(=O)(=O)c1cc(NC(=O)c2cc[n+]([O-])cc2)ccc1N1CCCC1,.,.,.,.,.,.
Cc1cccc(NC(=O)CSc2nc(N)cc(N)n2)c1,.,.,.,.,.,.
CCN1CCN(CCOc2ccccc2-c2ccccc2)CC1,.,.,.,91,.,.
CN(C)S(=O)(=O)Nc1ccc2c(c1)Cc1ccccc1-2,.,.,.,.,.,.
CC[n+]1c(/C=C/N(C)c2ccccc2)oc2ccc(F)cc21,.,.,.,84,.,.
COc1ccc2c(c1OC)C(=O)N(c1ccc(C)cc1)C2,.,.,.,/,.,.
Cc1ccc(O)c(CNc2cccc3cccnc23)c1,.,.,.,.,.,.
CC(=O)Oc1ccccc1-n1c(C)nc(=O)c(-c2ccccc2)c1C,.,.,.,/,.,.
O=C(NC(c1ccccc1)c1c(O)ccc2ccccc12)c1ccccc1Cl (configuration not stated),.,.,.,99.7,.,/
COc1cccc(OCCn2cc(C=O)c3ccccc32)c1,.,.,.,/,.,.
O=c1c2ccccc2[nH]c(=S)n1CCCN1CCC(Cc2ccccc2)CC1,55.7,.,.,/,.,.
Cc1ccc2c(Cl)cc(Cl)c(OCC(=O)Nc3cccc(S(N)(=O)=O)c3)c2n1,.,.,.,71.3,.,.
O=C(c1ccccc1)c1ccc2nc(-c3ccc(NC(=O)c4ccccc4Br)cc3)[nH]c2c1,60.2,.,76.1,96.8,.,.
Cc1cccc(C)c1NC(=O)c1cn(-c2ccccc2)nc1-c1ccccc1,.,.,.,.,.,.
SMILES,T cruzi repl,NLRP3 yeast inh,Calb FLC,L major viab,NALP1 inh,PolyA inhibitor
CCCNC(=O)c1ccccc1NC(=O)c1ccc(CSc2ccccc2)cc1,.,.,.,.,.,.
O=C(OCn1ncc(Cl)c(Cl)c1=O)c1cccc(C(F)(F)F)c1,.,.,98,59,.,.
COc1ccc(C2CC(c3ccc(Br)cc3)=NN2C(=O)CSC2=NN3CCCC(=O)N=C3S2)cc1 (configuration not stated),60,.,.,/,.,.
Cc1ccc(C(=O)Nc2nnc(-c3ccncc3)o2)cc1,.,.,.,52.9,.,.
Cc1cc(C)cc(NC(=O)C(Nc2ccccc2)c2ccccc2)c1 (configuration not stated),.,.,.,.,/,.
CCCCC(=O)NC(c1ccc([N+](=O)[O-])cc1)c1c(O)ccc2ccccc12 (configuration not stated),.,.,.,100,.,.
CCOc1cc(/C=N/O)ccc1OCc1ccc([N+](=O)[O-])cc1,.,.,.,58,.,.
CCC(C)C(NC(N)=O)C(=O)Nc1ccc(C)c(Cl)c1 (configuration not stated),.,.,.,58,.,.
CCOc1ccc2[nH]c(=O)c(CN(Cc3ccco3)C(CC)c3nnnn3Cc3ccccc3)cc2c1 (configuration not stated),.,.,.,.,.,.
COc1cc(CNCCCN2CCOCC2)c(Br)cc1OCC(=O)Nc1ccccc1C,.,.,.,57,.,.
Cc1c(NC(=O)C(C)OC(=O)CCc2ccccc2)c(=O)n(-c2ccccc2)n1C (configuration not stated),.,.,.,54,.,.
Cc1ccc2c(Cl)cc(Cl)c(OCC(=O)Nc3cccc(S(=O)(=O)N(C)C)c3)c2n1,.,.,.,.,.,.
COC(=O)c1ccccc1Sc1snnc1C,.,.,?,.,.,.
C/C(CC(=O)Nc1c(C)cc(C)cc1C)=N\NC(=O)OC(C)(C)C,.,.,.,.,.,.
Nc1cccn2c(-c3ccc(Cl)c(Cl)c3)cnc12,.,.,.,64.7,.,.
Cc1ccc(S(=O)(=O)N2CCOCC2)cc1NC(=O)CSc1nccn1C,.,.,.,.,.,.
O=C(NCc1ccc(F)cc1)C1CCCN1C(=O)Nc1ccccc1 (configuration not stated),.,.,.,/,.,.
Cc1ccc(S(=O)(=O)N(C)Cc2ccc(C(=O)N/N=C/c3ccc(OC(F)F)cc3)cc2)cc1,.,.,.,.,.,.
Cc1ccc(C)c(NC(=O)CN(C)C(=O)c2sccc2C)c1,.,.,.,/,/,.
Fc1ccc(CN2CCCN(Cc3nc(-c4ccc5c(c4)OCO5)no3)CC2)cc1,66.9,.,.,95.3,.,.
CC[C@H](C)[C@H](NC(N)=O)C(=O)Nc1ccc(OC)c(Cl)c1,.,.,.,.,.,.
Cc1ccc(OCCCCCN2CCOCC2)c(Cl)c1,.,.,.,/,/,.
Cc1cc(C)cc(N(CC(=O)NCC2CCCO2)C(=O)CN2C(=O)COc3ccccc32)c1 (configuration not stated),.,.,.,.,23,.
O=C(Nn1cc(C(=O)Nc2ccccc2F)c2ccccc2c1=O)c1cnccn1,.,.,.,73.7,.,.
COc1ccc(C2CC(c3ccccc3)=NN2C(=O)COC(=O)c2cccc(S(=O)(=O)N(C)C)c2)cc1 (configuration not stated),.,.,.,.,.,.

# Bioassay records (PubChem)
